Screens from PubChem BioAssay.
Only some compounds are listed: those with a hit (about 3.5% of all), similar ones and a draw of the others.
Ecoli rRNA inh – inhibits bacterial ribosomal RNA function over humanized ribosomes. 350,000 compounds, 1.6% hits. E. coli WT GFP vs humanized-ribosome RFP mutants, fluorescence, 24 h; active compounds read low; DMSO median 0, no signal -100. GFP signal change (wild-type ribosome), % (no concentration beside the values). AID 720706;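 active means significant combined selectivity score with lowered wild-type GFP, culture density cut under 30%, mutant RFP and density less affected; inactive means any of these conditions unmet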
PglD DTNB – blocks C. jejuni PglD acetyltransferase activity; purified PglD enzyme, DTNB colorimetric CoA detection; inhibition, % at 12.5 µM; 360,000 compounds, 0.098% hits; in the data active means inhibition above about 16%, passing the limit was not always enough; inconclusive means no clear call, values can overlap the other calls
DENV2 CPE rescue – protects cells from dengue virus 2 cytopathic effect. DENV2-infected cells, cytopathic effect rescue, plate reader. CPE inhibition, % at 9.99 µM. 350,000 compounds, 1.7% hits. AID 651640; in the data active means CPE inhibition above about 20%, passing the limit was not always enough; inconclusive means no clear call, values can overlap the other calls; tested in BHK-21 cells;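 further: 0% = median of neutral control wells and 100% = median of positive control wells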
PGC1a acetyl inh – lowers PGC1a acetylation signal in U2OS cells; AlphaScreen anti-acetyl-lysine; with virally co-expressed GCN5 acetyltransferase; 350,000 compounds, 0.17% hits; inhibition, % at 15.6 µM; AID 651687;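 active means every replicate shows inhibition of at least 40%; inconclusive means mean inhibition at least 40% but some replicate below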;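 further: 0% = neutral control wells and 100% = positive control wells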
FN deposit inh – fibronectin deposition inhibition | inhibition, % at 12.6 µM | AH1F fibroblasts, Alexa488-fibronectin deposition fluorescence, overnight | 350,000 compounds, 0.086% hits;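 active means mean inhibition across replicates of 30% or more, regardless of how many single replicates reach that level; inconclusive means mean under 30% yet at least half of replicates reach 30%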;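 further: positive control wells lacked labelled fibronectin entirely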
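test system = AH1F fibroblasts assembling fluorescent fibronectin matrix | quantity = 10000 AH1F cells per well | buffer or medium = DMEM plus 2% serum, read in PBS | doses = single dose, pinned | incubation = 1 h cell attachment, overnight exposure to compound and label | detection = fluorescence at 485 nm excitation, 525 nm emission | read-out basis = inhibition from reduced deposited-fibronectin fluorescence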
Env fusion inh – inhibitors of HIV Env-mediated cell fusion; HeLa-JRFL Env/CEM21 cell fusion, luciferase; inhibition, % at 12.3 µM; 360,000 compounds, 1.1% hits; AID 651610;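 active means mean replicate inhibition score of at least 50 and every replicate individually at or above 50; inconclusive means only one of the two criteria met; inactive means mean below 50 and not all replicates reaching 50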;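 further: 0% = plate neutral controls and 100% = maraviroc near 300 nM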
AID977621 – growth inhibition of wild-type GFP E. coli, dose response, H69 mutant RFP, cherry-pick. E. coli wild-type GFP strain growth, fluorescence, 24 h. 1,900 tested, under 10 active. activity change, negative = inhibition at 50 µM. shares compounds with Ecoli rRNA inh;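 active means Wild-type ribosome reporter drop at least double the humanized mutant ribosome reporter drop, growth loss under a set limit; inconclusive means no clear call, values can overlap the other calls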;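 further: wild-type GFP and H69 mutant RFP strains grown together 50/50 in each well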
AID977628 – E. coli growth inhibition, wild-type GFP versus h24 humanized RFP strain, dose response, h24 mutant RFP vs wild-type GFP, cherry-pick; shares compounds with Ecoli rRNA inh; E. coli WT GFP strain growth, fluorescence, 24 h; activity change, negative = inhibition at 50 µM; 1,900 tested, under 10 active;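 active means compound lowering the normal-ribosome reporter at least twice as much as the humanized-ribosome reporter, growth loss under a set limit; inconclusive means no clear call, values can overlap the other calls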;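 further: wild-type GFP and h24 humanized RFP strains co-cultured 1 to 1 per well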
The depositor's hits bear a star; u = inconclusive; x = not tested or not shown; [ ] = dose if it differs, or a comment.

SMILES	Ecoli rRNA inh	PglD DTNB	DENV2 CPE rescue	PGC1a acetyl inh	FN deposit inh	Env fusion inh	AID977621	AID977628
CCCC(=O)N(CCc1ccc(OC)cc1)Cc1nc2ccccc2c(=O)[nH]1	-21*	-1	3	1	x	x	x	-7.7
Cc1ccc(C)c(CS(=O)(=O)c2cn(CC(=O)N3CCCCC3)c3ccccc23)c1	x	-3	x	x	-6	30	x	x
CN1c2ccc(Cl)cc2C(=O)NC1C1CC=CCC1 (centres undefined)	-23*	8	3	2	2	-73	-2.7	x
C[C@@H]1CN([C@@H](C)CO)C(=O)c2cccc(N(C)C)c2O[C@H]1CN(C)C(=O)NC1CCCCC1	2	0	3	0	4	-21[16.7 µM]	x	x
O=C(CSCc1c(Cl)cccc1Cl)NCc1ccccn1	-23*	x	4	-6	-4	12	-5.6	-2.1
C[C@H]1CN([C@@H](C)CO)C(=O)c2c(c3ccccc3n2C)-c2ccccc2CO[C@@H]1CN(C)Cc1ccccc1	-42*	x	-8	-10	0	x	u	u
O=C(Nc1cc(S(=O)(=O)N2CCCCC2)ccc1N1CCCCC1)C1CC1	-20*	x	3	-3	-12	15	-6.5	-5.6
CC(C)NC(=O)N(C)C[C@H]1Oc2ccc(NS(=O)(=O)c3ccc(Cl)cc3)cc2C(=O)N([C@H](C)CO)C[C@@H]1C	-2	0	-5	-2	-2	x	x	x
Nc1cccc(Oc2c(F)c(F)c(Oc3cccc(N)c3)c(F)c2F)c1	-19	7	9	3	24	0	x	x
Cc1cccc(-c2ccc([C@H]3[C@@H](CO)N4CCCCN(S(=O)(=O)c5ccccc5C)C[C@H]34)cc2)c1	-41	3	2	1	x	x	0.84	x
Cc1noc(C)c1NC(=O)N(C)C[C@H]1OCCCC[C@H](C)Oc2ccc(NC(=O)Cc3ccccc3)cc2C(=O)N([C@@H](C)CO)C[C@H]1C	0	-1	3	2	x	20[16.7 µM]	x	x
C/C=C/c1ccc2c(c1)[C@@H]1[C@@H](CCN1S(=O)(=O)c1ccccc1OC)[C@H](CO)N2C	-21*	x	x	x	1	x	x	u
CCN(c1ccccc1)S(=O)(=O)c1cccc(C(=O)NCC(c2cccs2)N(C)C)c1 (centres undefined)	-24*	x	x	x	0	-26	x	u
O=C(COC(=O)c1n[nH]c2ccccc12)Nc1cccc(S(=O)(=O)N2CCOCC2)c1	-25*	x	11	x	-1	-13	-18	-13
Cc1nc2ncnn2c(N2CCC(C(=O)NC3CCCC3)CC2)c1Cc1ccccc1	-19*	4	3	3	x	x	-10	-7.5
Cc1nc(CS(=O)(=O)c2ccc(Cl)cc2)cc(N2CCOCC2)n1	x	3	x	11	x	x	x	x
COCCCn1c(C)cc(C(=O)COC(=O)CCc2nc3ccccc3c(=O)[nH]2)c1C	-27*	x	1	x	0	8	-15	x
C[C@@H]1CN([C@H](C)CO)C(=O)Cc2cc(NC(=O)Cc3ccccc3)ccc2O[C@@H]1CN(C)S(=O)(=O)c1cccs1	-8	1	u	8	4	-2[16.7 µM]	x	x
CNC[C@@H]1Oc2c(NC(=O)c3ccc(-c4nccs4)cc3)cccc2C(=O)N([C@@H](C)CO)C[C@H]1C	-1	0	-11	-2	-3	4[16.7 µM]	x	x
CC(=O)Nc1cccc(OCCCOc2cccc([N+](=O)[O-])c2)c1	-5.5*	x	5	x	1	-16	-11	-8.9
C[C@H](NC(=O)C[C@H]1C[C@@H]2c3cc(NS(=O)(=O)c4ccc(F)cc4)ccc3O[C@@H]2[C@H](CO)O1)c1ccccc1	-4	-2	1	1	3	-11[16.7 µM]	x	x
CCc1nnc(NC(=O)CSc2nnc(COc3cccc(C)c3)o2)s1	x	x	x	3	-2	-27	x	x
CCCCCc1nnc(NC(=O)C2COc3ccccc3O2)s1 (centres undefined)	-20*	-7	x	12	-2	-12	3.7	-11
COc1ccc(C#Cc2ccc([C@@H]3[C@H](CO)N4CCCCN(C(=O)Nc5cccc(F)c5)C[C@@H]34)cc2)cc1	-49*	2	-23	-25	x	x	x	u
CC(=O)N1c2c(cc(Br)cc2S(=O)(=O)N2CCCCC2)CC1C (centres undefined)	-19*	0	3	9	0	19	x	-6.5
Cc1ccc2oc(=O)n(CCCOc3ccccc3C)c2c1	-19*	x	12	x	-1	-26	-8.4	u
CCC(C)(C)n1nnnc1C(c1ccncc1)N1CCC(Cc2ccccc2)CC1 (centres undefined)	x	7	x	-14	-1	0	x	x
